Drawing on ChEMBL document CHEMBL1153354, “Amide-containing diketoacids as HIV-1 integrase inhibitors: synthesis, structure-activity relationship analysis, and biological activity” (Bioorg Med Chem, 2009), this text covers IC50 for 17 compounds.

The target in assay [1] is T1, Human immunodeficiency virus type 1 integrase (Human immunodeficiency virus 1, UniProt Q7ZJM1). The assay can be described thus: Inhibition of HIV1 integrase strand transfer activity. In outline: (§1)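 Wild-type IN (200 nM final) preincubated with inhibitor 30 min at 30 °C in buffer of 50 mM NaCl, 1 mM HEPES pH 7.5, 50 μM EDTA, 50 μM DTT, 10% glycerol, 7.5 mM MnCl2, 0.1 mg/mL BSA, 10 mM 2-mercaptoethanol, 10% DMSO, 25 mM MOPS pH 7.2. Then 20 nM 5'-32P-labeled linear oligonucleotide substrate added, 1 h further. Quenched with formamide/EDTA loading dye.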

In assay [2] the target is T1, Human immunodeficiency virus type 1 integrase. The experiment in a line: Inhibition of HIV1 integrase 3' processing activity. In outline: as §1

T1 sequence (Q7ZJM1 whole entry): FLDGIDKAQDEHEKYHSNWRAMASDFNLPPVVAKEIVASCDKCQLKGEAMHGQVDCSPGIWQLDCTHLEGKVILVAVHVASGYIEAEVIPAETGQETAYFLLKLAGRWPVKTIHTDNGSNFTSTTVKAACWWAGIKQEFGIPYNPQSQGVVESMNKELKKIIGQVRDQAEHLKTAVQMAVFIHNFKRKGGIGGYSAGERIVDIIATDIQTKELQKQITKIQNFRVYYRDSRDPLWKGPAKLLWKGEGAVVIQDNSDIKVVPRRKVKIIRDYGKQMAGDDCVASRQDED

In general, IC50 refers to the concentration that inhibits the measured activity by half. A high value points to weaker potency in that assay. On to `Cc1cccc(C(=O)Nc2cccc(C(=O)/C=C(\O)C(=O)O)c2)c1O`, for which the IC50 in assay [1] amounted to 10 µM; in assay [2], 48 µM.

Regarding `COc1ccc(C(=O)Nc2cccc(C(=O)/C=C(\O)C(=O)O)c2)cc1`, the values for the IC50 in assay [1] and in assay [2] were 19 µM and 95 µM, respectively.

As for `O=C(O)/C(O)=C/C(=O)c1cccc(NC(=O)c2ccccc2Cl)c1`, the half-maximal inhibitory concentration (IC50) amounted to 18 µM in assay [1] and 92 µM in assay [2].

`COc1ccccc1C(=O)Nc1cccc(C(=O)/C=C(\O)C(=O)O)c1`: the half-inhibitory concentration (IC50) in assay [1] came to 13 µM; in assay [2], 73 µM.

Turning to `COc1cccc(C(=O)Nc2cccc(C(=O)/C=C(\O)C(=O)O)c2)c1`, the concentration for half-maximal inhibition (IC50) was 12 µM in assay [1] and 69 µM in assay [2].

Consider `COc1cc(/C=C/C(=O)Nc2cccc(C(=O)/C=C(\O)C(=O)O)c2)ccc1O`, for which the values for the 50% inhibitory concentration (IC50) in assay [1] and in assay [2] were 11 µM and 42 µM, respectively.

Consider `O=C(/C=C/c1ccc(F)cc1)Nc1cccc(C(=O)/C=C(\O)C(=O)O)c1`, for which the half-maximal inhibitory concentration (IC50) in assay [1] worked out at 7 µM; in assay [2], 22 µM.

As for `O=C(/C=C/c1ccc(Cl)cc1)Nc1cccc(C(=O)/C=C(\O)C(=O)O)c1`, the figures for the IC50 in assay [1] and in assay [2] were 4 µM and 18 µM, respectively.

For the compound `O=C(O)/C(O)=C/C(=O)c1cccc(NC(=O)c2ccco2)c1`, the results for the IC50 in assay [1] and in assay [2] were 33 µM and greater than 100 µM, respectively.

As for `O=C(O)/C(O)=C/C(=O)c1cccc(NC(=O)c2ccccc2O)c1`, the figures for the IC50 in assay [1] and in assay [2] were 11 µM and 41 µM, respectively.

For `O=C(O)/C(O)=C/C(=O)c1cccc(NC(=O)c2cc([N+](=O)[O-])cc([N+](=O)[O-])c2O)c1`, the half-maximal inhibitory concentration (IC50) in assay [1] amounted to 2 µM; in assay [2], 8 µM.

`O=C(Cc1ccccc1)Nc1cccc(C(=O)/C=C(\O)C(=O)O)c1`: the results for the IC50 in assay [1] and in assay [2] were 7 µM and 56 µM, respectively.

For `O=C(O)/C(O)=C/C(=O)c1cccc(NC(=O)c2ccc(O)cc2)c1`, the concentration for half-maximal inhibition (IC50) in assay [1] turned out to be 13 µM; in assay [2], 81 µM.

For `COc1ccc(/C=C/C(=O)Nc2cccc(C(=O)/C=C(\O)C(=O)O)c2)cc1`, the IC50 in assay [1] stood at 11 µM; in assay [2] it was 30 µM.

Consider `O=C(O)/C(O)=C/C(=O)c1cccc(NC(=O)c2cccc(Cl)c2)c1`, for which the IC50 in assay [1] was 15 µM; in assay [2] it was 57 µM.

With `O=C(O)/C(O)=C/C(=O)c1cccc(NC(=O)c2ccccc2)c1`, the concentration for half-maximal inhibition (IC50) was 31 µM in assay [1] and greater than 100 µM in assay [2].

As to `O=C(/C=C/c1ccc(O)cc1)Nc1cccc(C(=O)/C=C(\O)C(=O)O)c1`, the IC50 was found to be 7 µM in assay [1] and 26 µM in assay [2].
